Measured values taken from the RNAGym collection of RNA variant scans (doi:10.1126/science.aae0568).
Variants at the floor of the assay were thinned out.

B1: tRNA (parent)
chain: GUUCCGUUGGCGUAAUGGUAACGCGUCUCCCUCCUAAGGAGAAGACUGCGGGUUCGAGUCCCGUACGGAACG

Variants of: B1
Experiment: yeast fitness relative to wild type (ratio to wild type); higher = fitter; tRNA-Arg(CCU), competitive growth, 37 C, YPD
Outline: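 Variants of the tRNA-Arg(CCU) gene were chemically synthesised with a 3% per-site mutation rate across 69 sites and placed at the native genomic locus in Saccharomyces cerevisiae. Six parallel replicates of the pooled strains were competed in YPD at 37°C for 24 hours, and gene amplicons from the start and end populations were read by 100-nucleotide paired-end sequencing. Darwinian fitness relative to wild type was derived from changes in genotype frequencies. Genotypes required ≥ 100 starting reads, and estimates < 0.5 were set to 0.5.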

First: GUUACCUUGGCGUAAUGGUAAUGCGUCUCCCUCCUAAGGAGAAGACUGCGCGUUCGAGUCCAGUACGGAACG
Second: GUUACGUUGGCGUAAUGCUAACGCGUCUCCCUCCUAAGGAGAAGAGUGCGGGUUCGAGUCCCGUACGGAACG
The yeast fitness of the first is lower: ≤ 0.5 for the first, 0.503 for the second.

First: GUUACGUUGGCGUAAUGAUAACGCCUCUCCCUCCUAAGGAGAAGACUGCGGGUUCGAGUCCCGUACGGAACG
Second: GUUACGUUCGGGUAAUGGUAACGCGUCUCCCUCCUAAGGAGAAGCCUGCGGGUUCGAGUCCCGUACGGAACG
The yeast fitness of the first is higher: 0.515 for the first, 0.508 for the second.

First: GUUACGUUGGCAUAAUGGUAACGCGUCUCCCUCCUAAGGAGAAGACUGCGGGUUCGAGUCCCGUACGGAACG
Second: GUUACGUUGGCGUAAUGGUAACCCGUCUCCCUCCUAAGGCGAAGACUGCGGGUUAGAGUCCCGUACGGAACG
The yeast fitness of the first is higher: 0.666 for the first, 0.63 for the second.

GUUACGUUGCCGUAAUGGUAACGCGUCUCCCUUCUAAGGAGAAGAGUGCGGGUACGAGUCCCGUACGGAACG and GUUACCUUGACGUAAUGGUAACGCGUCACCCUCCUAAGGAGAAGACUGCGGGUUCGAGUCCCGUACGGAACG cannot be ordered by yeast fitness: ≤ 0.5 for the first, ≤ 0.5 for the second.

Compared with GUUACGUUGGCGUAAUGCUAACGCGUCUCCCUCUUAAGGAGAAGACUGCGGGUUCGAGUCCCGUACGGAACG, GUUACGUUGGCGUAAUGCUAACGCGUCUACAUCCUAAGGAGAAGACUGCGGGUUCGAGUCCCGUACGGAACG is higher in yeast fitness: ≤ 0.5 for the first, 0.562 for the second.

GUUACGUUGGCGUAAUGGUAACACGUCUCCCUCCGAAGGAGAAGACUGCGGGUUCGAGUCACGUACGGAACG and GUUACGUUGGCGUAAUGGUAACCCGUCUCCUUCCUCAGGAGACGACUGCCGGUUCGAGUCCCGUACGGAUCG cannot be ordered by yeast fitness: ≤ 0.5 for the first, ≤ 0.5 for the second.

GUUACGUUCGCGUAAUGGUAACGCGUCUCACUCCUAAGAAGAAGACUGCGGGUUCCAGUCCCGUACGGAACG and GUUACGUUCGCGUAAUGGUAACGCGUCUCACUCCUAAGAAGAAGACUGCGGGUUCGAAUCCCGUACGGAACG cannot be ordered by yeast fitness: ≤ 0.5 for the first, ≤ 0.5 for the second.

GUUACGUUGGCCUAAUGGCAACGGGUCUCCCUCCUAAGGAGAUGACUGCGGGUUCGAGUCCCGUACAGAACG and GUUACGUUGGCGUAAUAGUAACGCGUCUCCCUCCUAAGGAAAAGACCGCCGGUUCGAGUCCCGUACGGAACG cannot be ordered by yeast fitness: ≤ 0.5 for the first, ≤ 0.5 for the second.

GUUACGUUGGCGUAAUCGUAACCCGUCUCCCUCCUAAGGAGAAGACUGCGGGUUCGCGUCCCGUACGGAACG and GUUACGUUGGCAUAAUGGUAACGCGUCUCCUUCCUAAGGAGAAGACUGCGGGUUCGAGACCCAUACGGAACG cannot be ordered by yeast fitness: ≤ 0.5 for the first, ≤ 0.5 for the second.

Compared with GUUACGUUGGCGUAAUGGUAACGCAUCUCCCUCCUAAGGAGAAGACUGCGGGUUCGAGUCCCGUACGGAACG, GUUACGUUCGCGUAAUGGUAACGCGUCUCACUCCUAAGAAGAAGACUGCGGGUUCGAGUCCCGUACGGAACG is lower in yeast fitness: 1.03 for the first, 0.51 for the second.

First: GUUACGUUGGCGUAAUAGUAACGCGUGUCCCUCCUAAGGAGAAGACUGCGGGUUUGAGUCCCGUACGGAACG
Second: GUUACGUUGCCGUAAUGGUAACGCGACUCCCUCCUAAGGAGAAGACUGCGGGUUCGAGUCCCGAACGGAACG
The yeast fitness of the first is higher: 0.62 for the first, ≤ 0.5 for the second.

GUUACGUUGGCGUAAUAGCAACGCGUCUCCCUCCUAAGGAAAAGACUGCGGGUUCGAGUCCCGUAUGGAACG and GUUACCUAGGCGUAAUGGUCUCGCGUCUCCCUUCUAAGGAGAAGAUUGCGGGUUCGGGUCCCGUACGGAACG cannot be ordered by yeast fitness: ≤ 0.5 for the first, ≤ 0.5 for the second.

GUUACGUUGGCGUAAUGAUAACGCGUUGCCCUGCUGAGGAGAAGACUGCGGGUUCGAGUCCCGUACGGAACG and GUUACGUUCGCGUGAUGGUAACGCGUCUCACUCCUAAGAAGAAGACUGCGGGUUCGAGUCCCGUACGGAACG cannot be ordered by yeast fitness: ≤ 0.5 for the first, ≤ 0.5 for the second.

GUUACGUUGCCGUAAUGGUAACGCGUCUGCCUCCUAAGGAGAAGACUGCGGGUUCGAGUCCCGUGCGGAACG and GUUACGUUGGCGUAAUGAUCACGCGGUUCCCUCCUAAGGAGAAGACUGUGGGUUCGAGUCCCGUACGGCACG cannot be ordered by yeast fitness: ≤ 0.5 for the first, ≤ 0.5 for the second.

Compared with GUUACGUUGGCGUAAUAAUAACGCAUCUCCCUCCUAAGGAGAAGACUGCGGGUUAGAGUCCCGUACGGAACG, GUUACGUUGGCAUAAUGGUAACGCGUCUCCCUCCUAAGGAGAAGUCUGCGGGUUCGAGUCCCGUACGGAACG is higher in yeast fitness: ≤ 0.5 for the first, 0.546 for the second.

GUUACGUUGACGUGAUGGUAACGCGUCUCCAUCCUAAGGAGAAGACUGCGGGUUCGAGUCCCGUACGGAACG and GUUACAUUGGAGUAAUGGUAAUGCGUCUUCCUCCUAAGGAGAAGACUGCGGGUUCGAGUCACGUACAGAACG cannot be ordered by yeast fitness: ≤ 0.5 for the first, ≤ 0.5 for the second.

First: GUUACGUUGGCGUAAUCGUAACCCGUCUCCCUCCUAAGGAGAAGACUGCGGGUUCGAGUCCCGUACGGAACG
Second: GUUACGUUGGCGUAAUGGUAACACGUCUCCCUGCUAAGGAGAAGACUGCGGGUUCGAGUCCCGUACGGAACG
The yeast fitness of the first is lower: ≤ 0.5 for the first, 0.655 for the second.

GUUACGUUGACGUAAUGGUAACGCGUCUCCCUCCUAAGGAGAAGACUGCGGGUACGAGUCCCGUACGGAACG and GUUACAUUGGCGUAACGGUAACGCGUCUCCCUCCUAAAGAGAAGACUGCGGGUUCGACUCCCGUAUGGAACG cannot be ordered by yeast fitness: ≤ 0.5 for the first, ≤ 0.5 for the second.

GUUACGUUGGCGUAAUCGUAAUGCGUCUCCCUCCUAAGGAGAAGACUGCGGGUUCGAGUCCCGUACGGAACG and GUUACGUUGGCGUAAUGCUAACGCGUCUCCUUCCUAAGGAGAAGACUGCGGGUUCGGGUCCCGCACGGAACG cannot be ordered by yeast fitness: ≤ 0.5 for the first, ≤ 0.5 for the second.

GUUACGUUGGCCUAAUGGUACGGCGUCUCCCUCCUAAGGAGAAGACUGCGGGUUAGAGUUCGGUACGGCACG and GUUACGUUGGCGUAAUAGUAACGCGUCUCCCUCCUAAGGAAAAGACUGCGGGUUCGAGUCCCGUACGGUACG cannot be ordered by yeast fitness: ≤ 0.5 for the first, ≤ 0.5 for the second.

First: GUUACGUUGGCGUAAUGAUAACGCGUAUCCCUCCUACGGAGAAGACUGCGGGUUCAAGUCCCGUACGGAACG
Second: GUUACGUUGGCGUAAUCGUCUCGCGUUUCCCUGCUAAGGAGAAGACUGCGGGUUCGAGUCCCAUACAGAACG
The yeast fitness of the first is higher: 0.579 for the first, ≤ 0.5 for the second.

Going from GUUACGUUAGCGUAAUGGUAACGCGUCUCCCUCCUAAGGAGAAGGCUGCGGGUUCGAGUCCCGUACGGAACG to GUUACGUUGGCGUAAUAGUAACGCGUCUCCCUCCUAAGGAGAAGACUGCGGGUUCGAGUGCCGUACGGAACG, the yeast fitness rises from ≤ 0.5 to 0.697.

GUUACGUUGGCGUAAUGGUAACAGGUCUCCCUCCUAAGGAGAAGACUGCGGGUUCGAGUCACGUAUGGAACG and GUUACGUUGGCGUAAUGCUAACGCGUCUCCCUCCUAAGGAGACGACUGCGGGUUCGAGUCCCGUACGGAACG cannot be ordered by yeast fitness: ≤ 0.5 for the first, ≤ 0.5 for the second.

Compared with GUUACGUUGGCGUAAUGCUAACGCGUCUCCCUCCUAAGGAGAAGACUGAGGCUUCGAGUCCCGUACGGAACG, GUUACGUUGGCGUAAUGGUAACACGUCUUCCUCGUAACGAGAAGACUGCGGGUACGCGUCCCGUACGGAACG is higher in yeast fitness: ≤ 0.5 for the first, 0.602 for the second.

First: GUUACGUUGGCCGAAUGGUAACGCGUCUCUCUCCUAAGGAGAAGACUGCGGGUUCGAGUCCCGUACGGAACG
Second: GUUACGUUGACGUAAUGGUAACGCGUCUCCCUCCUAAGGAGAAGACUGCGGGUUCGAGUCCCGUACGGAACG
The yeast fitness of the first is lower: 0.55 for the first, 0.819 for the second.

GUUACGUUGCUGUAAUGGUAACGCGUUUCCCUCCUAAGGAGAAGUCUGCGGGUUCGAGCGCCGUACGGAACG and GUUACGUUGGCGUAAUGAUAACGCGUCUCCCUCGUAAGGAGAAGACUGCGGGUUCGAGUCCCGUAUGGAACG cannot be ordered by yeast fitness: ≤ 0.5 for the first, ≤ 0.5 for the second.

GUUACGUUAGCGUAAAGGUAACGCGUCUCUCUCCUAAGGGGAAGAUUGCGGGUUCGAGUCCCGUACGGAACG and GUUACGUUGGCGUAAUGGUAACACGUCUCCCUCCCAAGGAGAAGACUGCGGGUUCAAGUCCCGUACGGAACG cannot be ordered by yeast fitness: ≤ 0.5 for the first, ≤ 0.5 for the second.

GUUACGUUGCUGUAAUGGUAACGCGUCUCCCUCCUAAGGAAAAGCCUGCGGGUUCGAGUCCCGUUCGGAACG and GUUACAUUGGCGUAAUGGUAACGCGUCUCCCUUCUAAGGAGAUGACUGGCGGUUCGAGUCUCGUAUGGAACG cannot be ordered by yeast fitness: ≤ 0.5 for the first, ≤ 0.5 for the second.

GUUACGUUGGCGUAAUCGUAACCCGUCUCCCUCCUAAGGAGAAGCCUGCGGGUUCGAGUCCCGUAUGGAACG and GUUACCUUGGCGUAAUGGUAACGCGUCUCCCUCCUAAGGAGAAGACUGCGGGUUUGAGUCCCGUACGGAACG cannot be ordered by yeast fitness: ≤ 0.5 for the first, ≤ 0.5 for the second.

Compared with GUUACAUUGGCGUAAUGGUAACGCGUCGCCCUCCUAGGGAGAAGACUGCGGGUUCGAGUCCCGUACGGAACG, GUUACAUUGGCGUAAUGGUAACGCAUCUGCCUCCUAAGGAGAAGACUGCGGGUUCGGGUCCCGUACGGAACG is lower in yeast fitness: 0.738 for the first, ≤ 0.5 for the second.

First: GUUACGUUAGCGUAAUGGUAACGUGUCUCUCUCCUGAGGAGAAGACUGCGGGUUCGAGUCCCGUACAGAACG
Second: GUUACGUUGGCGUAAUGAUAACGCGUCUCCCUCCUAAGGAGAAGACUGCGGGUUCGAAUCCCGUACGGAUCG
The yeast fitness of the first is higher: 0.565 for the first, ≤ 0.5 for the second.

Going from GUUACGUUGGCCUAAUGGCAACGGGUCUCCCUCCUAAGGAGAUGACUGCGGGUUCGAGUCUCGUACGGAACG to GUUACGUUGGCGUAAUGGUAACACGUCUCCCUCCUAAGGAGAAGACUGCGGGCUCGCGUCCCGUACGGAACG, the yeast fitness falls from 0.532 to ≤ 0.5.

GUUACGUUGACGUAAUGGUAACACGUCUCCCUCCUAAGGAGAAGACUGCGGGUUCGAGUCCCGUACGGAACG and GUUACGUUGGCGUAAUGGUAACACGUCUCCCUCCUAAGGCGAAGACUGCGGGCUCGAGUCCCGUACGGAACG cannot be ordered by yeast fitness: ≤ 0.5 for the first, ≤ 0.5 for the second.

GUUACGUUCGGGUAAUGGUAACGCGUCUCCCUCCUAAGGAGAAAACUGCGGGUUCGAGUUCCGUACCGAACG and GUUACGUUGGCGUAAUGCUAACGCGUCUACAUCCUUAGGAGAAGACUGCGGGUUCGAGUCCCGUACGGAACG cannot be ordered by yeast fitness: ≤ 0.5 for the first, ≤ 0.5 for the second.

GUUACGUUGACGUAAUGGUAACGCGUCUCCCUCCUAAGGAGAAGACUGCGGGUUCCAGUGCCGUAUGGAACG and GUUACGUUGACGUAAUGGUAACGCGUCUCCCUCCUUAGGAGAAGACUGCGGGUUCGAGUCCCGUACGGAACG cannot be ordered by yeast fitness: ≤ 0.5 for the first, ≤ 0.5 for the second.

GUUACCUUGGCGUAAUGGUAACGCGUCUCCCUCCUAAGGAGAAGACUGCGGGUUUGAGUCCCGUACGCAACG and GUUACGUUCGGGUAAUGGUACCGCGUCUCCCUCCUAAGGAGAAGACUGCGGGUUUGAGUCCUGUACCGAACG cannot be ordered by yeast fitness: ≤ 0.5 for the first, ≤ 0.5 for the second.

First: GUUACGUUGCCGUAAUGGUAACGCGUCUCCCUCCUAAGGAGAAGACUGCGGGUUCGAGUCCCGUACGGCACG
Second: GUUACGUUGGCGUAAUAGUAACGCGUCUCCCUCCUAAGGAGAAGACUGCGGGUUCGAGUCCCGUACGGAACG
The yeast fitness of the first is lower: ≤ 0.5 for the first, 0.718 for the second.

For GUUACGUUGGCCGAAUGGUAACGCGUCUCUCUCCUAAGGAGAAGACUGCGGGUUCGAGUCCCGUUCGGAACG, the yeast fitness was ≤ 0.5.
